Our source for the Ratio and MTD values is ChEMBL document CHEMBL2010648, “Discovery of novel anti-inflammatory drug-like compounds by aligning in silico and in vivo screening: the nitroindazolinone chemotype” (Eur J Med Chem, 2011).

For series [1], the species on record is Danio rerio. In words: Antiinflammatory activity in transgenic zebrafish larvae harboring Fli-1 gene assessed as LPS-stimulated leukocyte migration to injury zone of tail transected larvae at 3 uM after 20 to 22 hrs by microscopy. Type of series: functional. The procedure, abridged:
(§1)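 Transgenic fli-1:EGFP zebrafish were reared in E3 at 28 °C, with PTU added at 20 hpf. Compounds were dissolved in DMSO and diluted in Danieau's, with final DMSO ≤1%. Ten 4-dpf larvae per group were pretreated for 1 h, anaesthetised with tricaine and tail-transected. They were then incubated with compound plus LPS for 20–22 h, fixed in 4% PFA and stained with Leucognost. Leukocyte migration to the tail tip was scored microscopically as relative leukocyte migration. Run in triplicate.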

The species entered for series [2] is Danio rerio. In words: Toxicity in transgenic zebrafish larvae harboring Fli-1 gene assessed as maximum tolerated dosage after 24 hrs. The format is organism-based. As to conditions: in vivo. The procedure, abridged:
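Fertilized eggs of the fli-1:EGFP line reared in E3 embryo medium at 28 °C, with PTU added at 20 hpf to block pigmentation. Compounds were dissolved in DMSO and diluted in Danieau's 0.3X, final DMSO ≤1%. Larvae at 4 dpf, 5 per well, were exposed for 24 h to 10, 30 and 100 (highest) concentrations and checked by light microscopy at 5 dpf. MTC is the highest concentration giving no death or toxicity signs.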

For series [3], the species on record is Danio rerio. Description: Antiinflammatory activity in transgenic zebrafish larvae harboring Fli-1 gene assessed as LPS-stimulated leukocyte migration to injury zone of tail transected larvae at 10 uM after 20 to 22 hrs by microscopy. The format is functional. The procedure, abridged: as §1
Series [4] is filed under the species Danio rerio. In words: Antiinflammatory activity in transgenic zebrafish larvae harboring Fli-1 gene assessed as LPS-stimulated leukocyte migration to injury zone of tail transected larvae at 1 uM after 20 to 22 hrs by microscopy. Type of series: functional. The procedure, abridged:
as §1

Series [5] is filed under the species Danio rerio. In words: Antiinflammatory activity in transgenic zebrafish larvae harboring Fli-1 gene assessed as LPS-stimulated leukocyte migration to injury zone of tail transected larvae at 30 uM after 20 to 22 hrs by microscopy. The format is functional. The procedure, abridged:
as §1

Take `O=[N+]([O-])c1ccc2c(c1)c(OCc1ccccc1)nn2Cc1ccccc1`: the Ratio in the series listed under Danio rerio [1] is on record as 0.75; in the series listed under Danio rerio [3] it was 0.73; in the series listed under Danio rerio [4], 0.94. The MTD in the series listed under Danio rerio [2] was 10 µM.

As to `COc1nn(Cc2ccccc2-c2ccccc2Cn2nc(OC)c3cc([N+](=O)[O-])ccc32)c2ccc([N+](=O)[O-])cc12`, the Ratio in the series filed under Danio rerio [1] is given as 0.87; in the series filed under Danio rerio [3] it was 0.69; in the series listed under Danio rerio [4], 0.84. In addition, the MTD in the series filed under Danio rerio [2] was 10 µM.

For the molecule `O=c1[nH]n(Cc2ccccc2Cl)c2ccc([N+](=O)[O-])cc12`, the Ratio is 0.78 in the series filed under Danio rerio [1], 0.26 in the series listed under Danio rerio [5] and 0.22 in the series listed under Danio rerio [3]. The MTD in the series filed under Danio rerio [2] is 30 µM.

`O=C(NCc1cc([N+](=O)[O-])ccc1N1CCc2ccccc2C1)NCc1cc([N+](=O)[O-])ccc1N1CCc2ccccc2C1`: the Ratio was 0.82 in the series filed under Danio rerio [1], 0.81 in the series filed under Danio rerio [3] and 0.85 in the series filed under Danio rerio [4]. Also, the MTD in the series filed under Danio rerio [2] amounted to 10 µM.

Take `O=c1[nH]n(Cc2ccccc2OCc2ccccc2)c2ccc([N+](=O)[O-])cc12`: the Ratio worked out at 0.76 in the series filed under Danio rerio [1], 0.84 in the series filed under Danio rerio [3] and 0.94 in the series listed under Danio rerio [4]. Also, the MTD in the series filed under Danio rerio [2] was found to be 10 µM.

Turning to `O=c1[nH]n(Cc2ccccc2CCl)c2ccc([N+](=O)[O-])cc12`, the Ratio in the series filed under Danio rerio [1] is 0.78; in the series listed under Danio rerio [3], 0.33; in the series filed under Danio rerio [4] it was 0.83. Moreover, the MTD in the series filed under Danio rerio [2] came out at 10 µM.

As for `CCCn1c2ccc([N+](=O)[O-])cc2c(=O)n1Cc1ccccc1`, the Ratio in the series filed under Danio rerio [1] is 0.89; in the series filed under Danio rerio [5] it was 0.16; in the series filed under Danio rerio [3], 0.86. The MTD in the series listed under Danio rerio [2] was 30 µM.

With `COc1ccc(Cn2[nH]c(=O)c3cc([N+](=O)[O-])ccc32)cc1`, the Ratio in the series filed under Danio rerio [1] turned out to be 0.87; in the series filed under Danio rerio [3], 0.8; in the series listed under Danio rerio [4], 0.87. The MTD in the series listed under Danio rerio [2] was 10 µM.

As to `O=C1Nc2cc([N+](=O)[O-])ccc2N2Cc3ccccc3CC12` (centres undefined), the figures for the Ratio in the series listed under Danio rerio [1], in the series filed under Danio rerio [3] and in the series listed under Danio rerio [4] were 0.71, 0.77 and 0.75, respectively. Moreover, in the series listed under Danio rerio [2], the MTD turned out to be 10 µM.

As to `CCOCc1ccccc1CCN1CC(=O)Nc2cc([N+](=O)[O-])ccc21`, the Ratio in the series listed under Danio rerio [1] was 0.62; in the series listed under Danio rerio [3] it was 0.48; in the series listed under Danio rerio [4] it was 0.59. In the series filed under Danio rerio [2], the MTD is 10 µM.

Take `O=c1c2cccnc2n2n1Cc1ccccc1C2`: the results for the Ratio in the series filed under Danio rerio [1], in the series listed under Danio rerio [5] and in the series filed under Danio rerio [3] were 0.89, 0.52 and 0.8, respectively. Moreover, the MTD in the series listed under Danio rerio [2] was 30 µM.

On to `O=c1[nH]n(Cc2cccc(Cn3[nH]c(=O)c4cc([N+](=O)[O-])ccc43)c2)c2ccc([N+](=O)[O-])cc12`, for which the Ratio in the series listed under Danio rerio [1] was found to be 0.8; in the series filed under Danio rerio [3] it was 0.64; in the series listed under Danio rerio [4] it was 0.87. Moreover, the MTD in the series listed under Danio rerio [2] came to 10 µM.

In the case of `O=c1c2cc([N+](=O)[O-])ccc2n2n1Cc1ccccc1C2`, the Ratio in the series filed under Danio rerio [1] was determined as 0.54; in the series filed under Danio rerio [3] it was 0.29; in the series filed under Danio rerio [4], 0.56. Besides, the MTD in the series filed under Danio rerio [2] amounted to 10 µM.

Take `O=c1[nH]n(Cc2ccccc2F)c2ccc([N+](=O)[O-])cc12`: the Ratio in the series listed under Danio rerio [1] is reported as 0.84; in the series filed under Danio rerio [3] it was 0.3; in the series filed under Danio rerio [4], 0.91. The MTD in the series filed under Danio rerio [2] came out at 10 µM.

On to `O=c1[nH]n(Cc2ccccc2-c2ccccc2Cn2[nH]c(=O)c3cc([N+](=O)[O-])ccc32)c2ccc([N+](=O)[O-])cc12`, for which the Ratio was found to be 0.92 in the series listed under Danio rerio [1], 0.85 in the series filed under Danio rerio [3] and 0.72 in the series listed under Danio rerio [4]. For the same molecule, the MTD in the series filed under Danio rerio [2] was 10 µM.

With `O=c1[nH]n(Cc2ccccc2)c2ccc([N+](=O)[O-])cc12`, the Ratio in the series listed under Danio rerio [1] was 0.67; in the series listed under Danio rerio [3], 0.46; in the series listed under Danio rerio [4] it was 0.88. In addition, the MTD in the series listed under Danio rerio [2] was found to be 10 µM.
